The source made the active and inactive calls. The rule behind the calls is not given here.
What was measured:
[1] = Selectivity index, ratio of IC50 for human HS895SK cells to EC50 for human CA46 cells measured after 24 hrs by CellTiter-Glo luminescent assay
How it was run: (§1)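 High-throughput viability screen of test agents across a panel of 22 cancerous and noncancerous human cell lines. Viability was read by CellTiter-Glo luminescence.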

[2] = Selectivity index, ratio of IC50 for human Hs578Bst cells to EC50 for human SU-DHL-4 cells measured after 24 hrs by CellTiter-Glo luminescent assay; format: toxicity; settings: Hs578Bst cells (IC50) versus SU-DHL-4 cells (EC50); how it was run: as §1
[3] = target: T1, Inhibitor of nuclear factor kappa-B kinase subunit alpha (Homo sapiens) (UniProt O15111); assay: Inhibition of IKK alpha nuclear translocation in human HEK-293T cells assessed as reduction in IKK alpha level in nucleus at 15 uM pretreated with compound for 1 hr followed by stimulation with IL-1 beta for 3 hrs by western blot analysis; format: subcellular
T1 sequence (whole entry): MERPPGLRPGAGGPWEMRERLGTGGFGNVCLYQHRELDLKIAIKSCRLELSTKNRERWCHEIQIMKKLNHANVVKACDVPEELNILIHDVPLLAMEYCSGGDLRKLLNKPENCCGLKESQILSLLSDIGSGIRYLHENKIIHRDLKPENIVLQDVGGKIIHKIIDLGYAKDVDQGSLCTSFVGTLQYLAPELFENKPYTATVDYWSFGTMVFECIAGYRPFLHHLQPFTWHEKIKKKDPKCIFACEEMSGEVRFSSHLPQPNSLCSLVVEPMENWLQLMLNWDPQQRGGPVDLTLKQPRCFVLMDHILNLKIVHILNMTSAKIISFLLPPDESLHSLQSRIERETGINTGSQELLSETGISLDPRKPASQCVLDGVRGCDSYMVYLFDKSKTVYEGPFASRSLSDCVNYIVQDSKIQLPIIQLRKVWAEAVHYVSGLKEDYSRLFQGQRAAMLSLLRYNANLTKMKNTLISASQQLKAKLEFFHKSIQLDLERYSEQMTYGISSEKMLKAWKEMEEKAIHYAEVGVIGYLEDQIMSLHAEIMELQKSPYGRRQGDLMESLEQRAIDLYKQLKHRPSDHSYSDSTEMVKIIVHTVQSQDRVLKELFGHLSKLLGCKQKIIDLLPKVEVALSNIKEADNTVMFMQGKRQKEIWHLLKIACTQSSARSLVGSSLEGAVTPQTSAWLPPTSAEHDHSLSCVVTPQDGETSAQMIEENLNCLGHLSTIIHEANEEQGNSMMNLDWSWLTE
How it was run: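 HEK 293T cells were pretreated with vehicle or test agent, then stimulated with IL-1β (or vehicle). Cells were lysed and nuclei separated, and the cytosolic and nuclear fractions were each probed for IKKα and IKKβ by Western blotting.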

[4] = Cytotoxicity against human Hs895SK cells assessed as reduction in cell viability measured after 24 hrs by CellTiter-Glo luminescent assay; format: cell-based; settings: Hs 895.Sk; how it was run: as §1
[5] = Selectivity index, ratio of IC50 for human Hs578Bst cells to EC50 for human CA46 cells measured after 24 hrs by CellTiter-Glo luminescent assay; format: toxicity; settings: Hs578Bst cells (IC50) versus CA46 cells (EC50); how it was run: as §1
[6] = Selectivity index, ratio of IC50 for human Hs888lu cells to EC50 for human HS578T cells measured after 24 hrs by CellTiter-Glo luminescent assay; how it was run: as §1

- inhibition [3]: Active
SMILES: C=C1C[C@]23C[C@@]1(O)CC[C@H]2[C@@]12C=CC(=O)[C@@](C)(C(=O)O1)[C@H]2[C@@H]3C(=O)OC
- Ratio IC50/EC50 [1]: 500
- selectivity ratio at 24 h [2]: 500
- IC50 [4]: > 10 µM
- selectivity ratio at 24 h [5]: 500
- Ratio IC50/EC50 [6]: > 500
